Measurements reported in PubChem BioAssay.
Active and inactive are the calls of the source. Cut-off read from the data, not from the text of the source, unless noted: active = inhibition above about 30%; inactive = the rest.

Columns and labels:
[1] = Her2 expression decrease, cell viability multiplex – SKBR3 breast tumor cells, AlphaScreen, ATP viability, primary screen (AID 461;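 active = Her2 level under about 52% in both replicate screens, with viability over 70% of control, limit read from the data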;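 for Her2 level: lower value means less Her2 protein in the cells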;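 for viability: percent of carrier control wells set as 100% viability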); conditions: SKBR3 Her2 protein level, 18-24 h, measured here: SKBR3 viability, ATP luminescence, at 10 µM
[2] = molecular target: Receptor tyrosine-protein kinase erbB-2 (Homo sapiens) (UniProt P04626); experiment: as above; conditions: 18-24 h, at 10 µM, stronger effect = lower value
[3] = reduced viability of SK-BR-3 breast cancer cells – cell-based, 24 h, human, pilot screen (AID 572;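 active = viability at or below 10% of carrier control in both of two separate runs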;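 note: compound exposure lasted between 18 and 24 h rather than exactly 24 h; 100% = carrier-treated control wells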); conditions: SK-BR-3 viability, CellTiter-Glo luminescence, at 10 µM, stronger effect = lower value
[4] = HUVEC growth inhibition – cell-based, human, primary screen (AID 575;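 active = viability at or below 30% in both replicate assays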;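 note: 100% = median of untreated cell wells with 0.1% DMSO on each plate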); conditions: HUVEC proliferation, CellTiter-Glo luminescence, 72 h; at 10 µM; stronger effect = lower value
Procedure, shortened: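 Assay system: Primary human umbilical vein endothelial cells | Quantity: 1250 cells per well | Medium: Supplemented EBM, 2% fetal bovine serum | Detection: CellTiter-Glo luminescence measuring cellular ATP | Read-out: % viability vs DMSO wells | Plate: Collagen-coated 384-well format | Times: 72 h exposure, 37 °C, 5% CO2, 30 min RT equilibration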

[5] = H69AR cell proliferation blockers – human, duplicate replicates, primary screen (AID 580;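 active = viability at or under a set limit in both replicates, limit being median viability minus 3 SD, cut at about 48% in these data, passing the limit was not always enough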;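 note: 100% = mean luminescence of untreated wells and 0% = no signal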); conditions: H69AR lung tumor cells viability, ATP luminescence, 72 h; at 10 µM; stronger effect = lower value
[6] = MRP1 drug-resistance reversers in H69AR cells – cell-based, doxorubicin co-treatment, pilot screen (AID 601;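 active = viability loss from added drug above about 55%, and viability with drug at most 40%, in both replicates, limit read from the data, passing the limit was not always enough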); conditions: CellTiter-Glo, 72 h, at 10 µM; for differential viability (reversal): stronger effect = higher value
[7] = yeast transport mutant growth inhibition pilot in 384-well plates, post-Golgi transport modulator project (AID 636; in the data active = inhibition above about 31%); conditions: absorbance 615 nm, about 18 h, stronger effect = higher value
[8] = growth suppression of yeast trafficking mutant, preliminary HTS, modulators of trafficking downstream of Golgi apparatus project, 1536-format plate, OD 615 nm (AID 637); conditions: yeast transport mutant growth, absorbance 615 nm, 18 h; stronger effect = higher value
[9] = H69AR cells + 2 uM doxorubicin, measured here: viability with 2 uM doxorubicin, stronger effect = lower value
[10] = H69AR cells, compound alone cytotoxicity

Sequence of Receptor tyrosine-protein kinase erbB-2 (Homo sapiens) (P04626 whole entry, looked up): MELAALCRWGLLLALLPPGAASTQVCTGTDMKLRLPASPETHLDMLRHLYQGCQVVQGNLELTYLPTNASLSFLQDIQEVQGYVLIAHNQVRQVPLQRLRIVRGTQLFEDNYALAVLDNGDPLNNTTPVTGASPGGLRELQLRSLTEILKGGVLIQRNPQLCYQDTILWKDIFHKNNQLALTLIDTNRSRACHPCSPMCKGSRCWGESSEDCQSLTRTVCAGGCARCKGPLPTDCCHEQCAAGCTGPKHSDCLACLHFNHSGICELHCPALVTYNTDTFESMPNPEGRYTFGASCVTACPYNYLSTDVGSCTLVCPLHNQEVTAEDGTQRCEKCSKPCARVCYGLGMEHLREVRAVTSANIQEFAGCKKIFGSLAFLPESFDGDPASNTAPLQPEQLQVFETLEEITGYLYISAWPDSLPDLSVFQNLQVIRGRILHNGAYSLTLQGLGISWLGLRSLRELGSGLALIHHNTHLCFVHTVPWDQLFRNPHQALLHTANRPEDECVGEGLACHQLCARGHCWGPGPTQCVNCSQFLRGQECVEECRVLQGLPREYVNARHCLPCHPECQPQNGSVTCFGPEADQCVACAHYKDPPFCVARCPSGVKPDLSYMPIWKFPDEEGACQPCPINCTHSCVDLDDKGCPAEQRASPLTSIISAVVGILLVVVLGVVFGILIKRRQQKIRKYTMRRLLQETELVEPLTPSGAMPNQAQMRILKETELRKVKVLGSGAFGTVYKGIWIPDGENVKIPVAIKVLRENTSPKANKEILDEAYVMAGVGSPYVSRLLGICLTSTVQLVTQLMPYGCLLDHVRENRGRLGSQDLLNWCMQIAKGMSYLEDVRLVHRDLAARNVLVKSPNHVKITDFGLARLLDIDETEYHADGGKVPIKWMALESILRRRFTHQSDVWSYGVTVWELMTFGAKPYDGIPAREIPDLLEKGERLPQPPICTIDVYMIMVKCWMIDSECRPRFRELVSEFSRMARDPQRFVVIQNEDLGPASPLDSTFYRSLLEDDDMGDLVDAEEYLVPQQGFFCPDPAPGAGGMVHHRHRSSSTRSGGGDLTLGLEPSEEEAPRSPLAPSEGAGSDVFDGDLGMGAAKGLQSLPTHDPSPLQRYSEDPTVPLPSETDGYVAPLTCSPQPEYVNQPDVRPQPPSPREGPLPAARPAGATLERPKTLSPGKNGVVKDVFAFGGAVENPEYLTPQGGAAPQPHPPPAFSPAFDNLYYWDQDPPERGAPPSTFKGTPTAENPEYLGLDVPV

| Structure (SMILES) | viability [1] | Her2 level [2] | viability [3] | viability [4] | viability [5] | differential viability (reversal) ([6]; H69AR cells + 2 uM doxorubicin) | viability [6, 9] | viability [6, 10] | inhibition [7] | inhibition [8] |
| --- | --- | --- | --- | --- | --- | --- | --- | --- | --- | --- |
| COc1ccc(CCNC(=O)CSc2nncn2N)cc1OC | 93.5% | 80.5% (inactive) | 93.5% (inactive) | 109% (inactive) | 96.4% (inactive) | 8% (inactive) | 88.4% | 96.4% | -2.11% (inactive) | -3.5% (inactive) |
| O=C(c1cnsn1)N1CCN(c2ccccn2)CC1 | 122% | 75% (inactive) | 122% (inactive) | 100% (inactive) | 102% (inactive) | 10.7% (inactive) | 91.7% | 102% | -0.66% (inactive) | -5.87% (inactive) |
| O=C(OCC(=O)N1CCCCCC1)c1cccs1 | 99% | 95.5% (inactive) | 99% (inactive) | 103% (inactive) | 106% (inactive) | 9.71% (inactive) | 96.7% | 106% | -0.67% (inactive) | 1.77% (inactive) |
| COC(=O)c1cc(Br)c(=O)n(CCN2CCOCC2)c1 | 102% | 87% (inactive) | 102% (inactive) | 81.5% (inactive) | 96.2% (inactive) | 13.5% (inactive) | 82.8% | 96.2% | -4.27% (inactive) | -0.49% (inactive) |
| Cc1cc(C(F)(F)F)nn1Cc1ccc(C(=O)NCc2ccco2)o1 | 97% | 105% (inactive) | 97% (inactive) | 95.3% (inactive) | 89.9% (inactive) | 0.38% (inactive) | 89.5% | 89.9% | -0.53% (inactive) | 0.82% (inactive) |
| O=C(Cc1cccs1)Nc1ccccc1C(=O)O | 109% | 96.5% (inactive) | 109% (inactive) | 87.5% (inactive) | 103% (inactive) | 5.91% (inactive) | 97.2% | 103% | -4.67% (inactive) | 5.16% (inactive) |
| COc1cc2c(cc1OC)C(c1cc(OC)c(OC)c(OC)c1)NCC2 (stereo not given) | 95.5% | 81% (inactive) | 95.5% (inactive) | 92.4% (inactive) | 91.9% (inactive) | -0.03% (inactive) | 91.9% | 91.9% | -3.95% (inactive) | -0.97% (inactive) |
| CC(=O)c1cc2c(=O)c3cc(C)ccc3oc2nc1C | 102% | 72.5% (inactive) | 102% (inactive) | 68.4% (inactive) | 72.5% (inactive) | -7.35% (inactive) | 79.9% | 72.5% | -2.89% (inactive) | -1.43% (inactive) |
| NC1=NC(c2ccc(Br)cc2)n2c(nc3ccccc32)N1 (stereo not given) | 90% | 82% (inactive) | 90% (inactive) | 75.5% (inactive) | 81.4% (inactive) | 4.81% (inactive) | 76.6% | 81.4% | -5.13% (inactive) | -6% (inactive) |
| O=C(O)C1CC=CCC1C(=O)Nc1cc(Cl)ccc1Cl (stereo not given) | 86% | 100% (inactive) | 86% (inactive) | 81.2% (inactive) | 93.5% (inactive) | 8.81% (inactive) | 84.7% | 93.5% | 0% (inactive) | -0.82% (inactive) |
| COc1ccc(N2CCN(c3ccc(N)cc3C#N)CC2)cc1 | 103% | 88.5% (inactive) | 103% (inactive) | 78.2% (inactive) | 95% (inactive) | 2.29% (inactive) | 92.7% | 95% | -3.38% (inactive) | 0.32% (inactive) |
| O=C(/C=N/O)NCc1ccncc1 | 100% | 94.5% (inactive) | 100% (inactive) | 102% (inactive) | 108% (inactive) | 7.88% (inactive) | 100% | 108% | -1.43% (inactive) | -3.81% (inactive) |
| CC(C)(C)NC(=O)C(c1ccco1)N(C(=O)Cn1nnc(-c2ccc(F)cc2)n1)c1ccccc1F (stereo not given) | 99% | 84% (inactive) | 99% (inactive) | 96% (inactive) | 99.3% (inactive) | -11% (inactive) | 110% | 99.3% | -5.54% (inactive) | 21.8% (inactive) |
| Cc1ncc(CSc2nc3ccccc3[nH]2)c(N)n1 | 104% | 92.5% (inactive) | 104% (inactive) | 115% (inactive) | 104% (inactive) | 16.8% (inactive) | 87.5% | 104% | -2.03% (inactive) | 1.43% (inactive) |
| O=C(CSc1ncnc2c1oc1ccccc12)NCc1ccco1 | 140% | 60% (inactive) | 140% (inactive) | 83.7% (inactive) | 76.4% (inactive) | -5.7% (inactive) | 82.1% | 76.4% | -6.27% (inactive) | 2.62% (inactive) |
| Fc1cc(F)c(F)c(SCCc2ccncc2)c1F | 97% | 81.5% (inactive) | 97% (inactive) | 93.8% (inactive) | 85.3% (inactive) | 5% (inactive) | 80.3% | 85.3% | 0.67% (inactive) | 1.45% (inactive) |

| Structure (SMILES) | viability [1] | Her2 level [2] | viability [3] | viability [4] | viability [5] | differential viability (reversal) ([6]; H69AR cells + 2 uM doxorubicin) | viability [6, 9] | viability [6, 10] | inhibition [7] | inhibition [8] |
| --- | --- | --- | --- | --- | --- | --- | --- | --- | --- | --- |
| CC(C)CC(=O)CN1C(=O)C2(OCCO2)c2ccccc21 | 93.5% | 107% (inactive) | 93.5% (inactive) | 101% (inactive) | 89.6% (inactive) | -6.21% (inactive) | 95.8% | 89.6% | -5.14% (inactive) | 1.83% (inactive) |
| O=C(Nc1ccccc1)c1cccc(N2CCCC2=O)c1 | 93% | 114% (inactive) | 93% (inactive) | 104% (inactive) | 103% (inactive) | 18.2% (inactive) | 84.8% | 103% | -1.07% (inactive) | -9.52% (inactive) |
| c1ccc(Nc2ccccc2Nc2ccccn2)nc1 | 138% | 108% (inactive) | 138% (inactive) | 95.8% (inactive) | 91.7% (inactive) | -7.51% (inactive) | 99.2% | 91.7% | -3.33% (inactive) | 5.08% (inactive) |
| O=C(NC1CCCc2ccccc21)C1CCN(S(=O)(=O)c2cnc[nH]2)CC1 (stereo not given) | 104% | 100% (inactive) | 104% (inactive) | 102% (inactive) | 94.8% (inactive) | -11.3% (inactive) | 106% | 94.8% | -0.79% (inactive) | -3.87% (inactive) |
| Nc1nc(-c2ccccc2Br)cs1 | 91.5% | 96.5% (inactive) | 91.5% (inactive) | 86.3% (inactive) | 91.5% (inactive) | 9.75% (inactive) | 81.8% | 91.5% | -0.66% (inactive) | -8.55% (inactive) |
| c1ccc(Oc2ccc(-n3cnnn3)cc2)cc1 | 102% | 122% (inactive) | 102% (inactive) | 95.7% (inactive) | 94.2% (inactive) | 15.4% (inactive) | 78.8% | 94.2% | -0.52% (inactive) | -12.2% (inactive) |
| Cc1cc(C)c(NC(=O)C2CCCN2CCO)c(C)c1 (stereo not given) | 83% | 135% (inactive) | 83% (inactive) | 108% (inactive) | 86.5% (inactive) | -3.78% (inactive) | 90.3% | 86.5% | 0.79% (inactive) | -8.69% (inactive) |
| COc1ccc(C2(C(=O)N3CCCC3)CCOCC2)cc1OC | 88.5% | 126% (inactive) | 88.5% (inactive) | 82.2% (inactive) | 97.2% (inactive) | 9.43% (inactive) | 87.8% | 97.2% | 3.21% (inactive) | -11% (inactive) |
| CC1CCc2cc(F)cc3c(O)c(C(=O)NCC4CCCO4)c(=O)n1c23 (stereo not given) | 93.5% | 94% (inactive) | 93.5% (inactive) | 80.8% (inactive) | 85.6% (inactive) | -8.57% (inactive) | 94.2% | 85.6% | 0.66% (inactive) | -9.84% (inactive) |
| CCCCCn1c(CN2CCN(C(=O)OCC)CC2)nc2c1c(=O)[nH]c(=O)n2C | 82% | 94.5% (inactive) | 82% (inactive) | 88.9% (inactive) | 98.5% (inactive) | 15.8% (inactive) | 82.7% | 98.5% | -0.67% (inactive) | 0.16% (inactive) |
| COc1ccc(CNc2nc(SCC(=O)NCc3ccco3)nc3ccccc23)cc1 | 80% | 90.5% (inactive) | 80% (inactive) | 84.6% (inactive) | 94.4% (inactive) | 17.6% (inactive) | 76.7% | 94.4% | -3.6% (inactive) | -4.26% (inactive) |
| O=c1c2ccccc2sn1-c1ccc(S(=O)(=O)N2CCCCC2)cc1 | 91.5% | 81.5% (inactive) | 91.5% (inactive) | 83.9% (inactive) | 78.1% (inactive) | 5.85% (inactive) | 72.3% | 78.1% | -5.54% (inactive) | 9.17% (inactive) |
| CCc1ccc2nc(NC(=O)CSCc3c(C)noc3C)sc2c1 | 88.5% | 110% (inactive) | 88.5% (inactive) | 52.5% (inactive) | 87.2% (inactive) | -10.5% (inactive) | 97.6% | 87.2% | -0.67% (inactive) | -7.54% (inactive) |
| C=CCSc1nc2c(c(=O)[nH]c(=O)n2C)n1C(C)C | 85.5% | 89% (inactive) | 85.5% (inactive) | 88.9% (inactive) | 106% (inactive) | 17.9% (inactive) | 88.2% | 106% | -2.63% (inactive) | -1.64% (inactive) |
| COC(=O)c1cccc(NC(=O)CSc2nnc(COc3ccc(C#N)cc3)n2-c2ccccc2)c1 | 92% | 112% (inactive) | 92% (inactive) | 105% (inactive) | 87.8% (inactive) | -1.66% (inactive) | 89.4% | 87.8% | 3.38% (inactive) | -3.02% (inactive) |
| CCCCn1nc(C(=O)N2CCc3ccccc32)c2ccccc2c1=O | 81.5% | 110% (inactive) | 81.5% (inactive) | 91.8% (inactive) | 93.9% (inactive) | -11.2% (inactive) | 105% | 93.9% | -0.4% (inactive) | -10.6% (inactive) |
